Measurements from ChEMBL document CHEMBL4433221, “Novel Sustainable-by-Design HDAC Inhibitors for the Treatment of Alzheimer's Disease” (ACS Med Chem Lett, 2019).
pIC50: −log10 of the molar value. The source made the active and inactive calls. The calls are words filed in the database; no cut-off is given here.

How the values were obtained:
[1] = molecular target: T1, Protein deacetylase HDAC6 (Homo sapiens, UniProt Q9UBN7); assay: Inhibition of human recombinant HDAC6 using ZMAL (Z-(Ac)Lys-AMC fluorogenic substrate incubated for 90 mins by fluorescence method
T1 sequence (Q9UBN7 whole entry): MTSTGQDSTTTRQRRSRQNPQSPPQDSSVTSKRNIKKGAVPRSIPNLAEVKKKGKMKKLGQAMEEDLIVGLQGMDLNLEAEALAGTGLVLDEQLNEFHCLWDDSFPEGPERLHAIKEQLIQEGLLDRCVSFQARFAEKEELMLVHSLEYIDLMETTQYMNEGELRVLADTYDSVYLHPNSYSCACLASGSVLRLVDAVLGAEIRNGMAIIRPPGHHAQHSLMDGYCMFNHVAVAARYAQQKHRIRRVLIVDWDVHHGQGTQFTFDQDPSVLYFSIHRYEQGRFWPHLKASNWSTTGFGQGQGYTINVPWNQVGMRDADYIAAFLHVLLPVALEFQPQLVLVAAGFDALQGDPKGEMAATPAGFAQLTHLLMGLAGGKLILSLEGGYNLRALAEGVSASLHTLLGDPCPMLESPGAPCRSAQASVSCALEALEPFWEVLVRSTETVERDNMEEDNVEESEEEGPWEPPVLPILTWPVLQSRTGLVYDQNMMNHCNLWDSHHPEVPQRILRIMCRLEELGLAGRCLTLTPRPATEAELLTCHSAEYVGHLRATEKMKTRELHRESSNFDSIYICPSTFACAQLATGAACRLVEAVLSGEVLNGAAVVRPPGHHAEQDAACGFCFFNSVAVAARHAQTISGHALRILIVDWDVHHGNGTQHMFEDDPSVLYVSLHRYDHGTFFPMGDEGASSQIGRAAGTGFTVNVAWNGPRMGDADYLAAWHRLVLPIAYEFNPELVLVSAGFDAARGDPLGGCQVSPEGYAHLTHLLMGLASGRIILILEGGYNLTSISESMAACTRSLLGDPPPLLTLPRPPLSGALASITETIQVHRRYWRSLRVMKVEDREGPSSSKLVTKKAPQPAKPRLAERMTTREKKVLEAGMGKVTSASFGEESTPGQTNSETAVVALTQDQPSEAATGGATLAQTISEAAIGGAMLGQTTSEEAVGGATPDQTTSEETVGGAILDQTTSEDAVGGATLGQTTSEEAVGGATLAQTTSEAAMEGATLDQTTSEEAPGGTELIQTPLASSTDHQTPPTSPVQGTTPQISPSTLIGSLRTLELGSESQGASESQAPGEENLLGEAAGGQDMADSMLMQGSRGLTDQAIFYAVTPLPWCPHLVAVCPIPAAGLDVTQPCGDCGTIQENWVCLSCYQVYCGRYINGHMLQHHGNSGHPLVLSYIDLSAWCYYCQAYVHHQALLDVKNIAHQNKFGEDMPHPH

[2] = Neurotoxicity against rat CGN cells assessed as cell viability at 5 uM incubated for 24 hrs by MTT assay; format: toxicity, cell-based; conditions: read-out: Activity
Outline: (§1)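 Primary rat cerebellar granule neuron cultures were exposed for 24 h to 5, 25 or 50 μM. Viability was measured by MTT and expressed as percentage of untreated controls, as mean ± SE of at least three experiments, each run in triplicate.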

N9 [3] = assay: Immunomodulatory activity in mouse N9 cells assessed as reduction in LPS-induced MRC1 expression at 5 to 25 uM incubated for 24 hrs by Western blot analysis; format: functional, cell-based
Outline: (§2)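 N9 mouse microglial cells stimulated with LPS (100 ng/mL) and treated at 5 and 25 μM. iNOS and MRC1 levels were read by Western blot with GAPDH as loading control. Densitometry is expressed as percentage of LPS-only cells, as mean ± SE of three independent experiments.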

[4] = Neurotoxicity against rat CGN cells assessed as cell viability at 50 uM incubated for 24 hrs by MTT assay; format: toxicity, cell-based; conditions: read-out: Activity; outline: as §1
N9 [5] = assay: Immunomodulatory activity in mouse N9 cells assessed as increase in LPS-induced MRC1 expression at 25 uM incubated for 24 hrs by Western blot analysis; format: functional, cell-based; outline: as §2

Row | SMILES | pIC50 [1] | viability at 24 h, 5 µM [2] [%] | Activity (N9 [3]) | viability at 24 h, 50 µM [4] [%] | Activity (N9 [5])
1 | COc1cccc(CCCCCCCC(=O)NO)c1 | 6.72 | ≤ 50 | Dose-dependent effect |  | 
2 | COC(=O)c1c(CCCCCCCC(=O)NO)cccc1OC | 6.67 |  |  | > 80 | Active
